Assay results taken from paper PMC9217999 (Targeted Oncology, 2022).
Entries after “also recorded” stand apart in the source; their conditions may differ.

Test: Safety and tolerability in iMATRIX-cobi Phase I/II study
Assay type: in vivo, human
How it was run: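 Patients aged 6 months to <30 years with relapsed/refractory solid tumors with MAPK pathway involvement. Oral test compound (20-mg tablet or suspension, with/without food) on Days 1–21 of 28-day cycles. Cumulative weekly weight-based dose rounded to 20 mg, capped at 60 mg/day. Rolling 6 escalation in cohorts of 3–6. Eye exams including OCT at baseline, cycle 1 Days 8/15, and each later cycle Day 1. All dosed patients evaluated.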

[1] = Dose escalation tablet (n = 18)

Structure (SMILES): O=C(c1ccc(F)c(F)c1Nc1ccc(I)cc1F)N1CC(O)([C@@H]2CCCCN2)C1 [cobimetinib]
- Treatment-related AE: Encephalopathy, G3 [1]: 1 (6) n (%)
- Treatment-related AE: Encephalopathy, G4 [1]: 0 n (%)
- Treatment-related AE: Erythema, G1 [1]: 2 (11) n (%)
- Treatment-related AE: Erythema, G2 [1]: 0 n (%)
- Treatment-related AE: Erythema, G3 [1]: 0 n (%)
- Treatment-related AE: Erythema, G4 [1]: 0 n (%)
- Treatment-related AE: Fatigue, G1 [1]: 2 (11) n (%)
- Treatment-related AE: Fatigue, G2 [1]: 0 n (%)
- Treatment-related AE: Fatigue, G3 [1]: 0 n (%)
- Treatment-related AE: Fatigue, G4 [1]: 0 n (%)
- Treatment-related AE: Headache, G1 [1]: 1 (6) n (%)
- Treatment-related AE: Headache, G2 [1]: 0 n (%)
- Treatment-related AE: Headache, G3 [1]: 1 (6) n (%)
- Treatment-related AE: Headache, G4 [1]: 0 n (%)
- Treatment-related AE: Nausea, G1 [1]: 3 (17) n (%)
- Treatment-related AE: Nausea, G2 [1]: 0 n (%)
- Treatment-related AE: Nausea, G3 [1]: 0 n (%)
- Treatment-related AE: Nausea, G4 [1]: 0 n (%)
- Treatment-related AE: Paronychia, G1 [1]: 0 n (%)
- Treatment-related AE: Paronychia, G2 [1]: 0 n (%)
- Treatment-related AE: Paronychia, G3 [1]: 0 n (%)
- Treatment-related AE: Paronychia, G4 [1]: 0 n (%)
- Treatment-related AE: Rash, G1 [1]: 3 (17) n (%)
- Treatment-related AE: Rash, G2 [1]: 0 n (%)
- Treatment-related AE: Rash, G3 [1]: 0 n (%)
- Treatment-related AE: Rash, G4 [1]: 0 n (%)
- Treatment-related AE: Transaminases increased, G1 [1]: 0 n (%)
- Treatment-related AE: Transaminases increased, G2 [1]: 0 n (%)
- Treatment-related AE: Transaminases increased, G3 [1]: 0 n (%)
- Treatment-related AE: Transaminases increased, G4 [1]: 0 n (%)
- Treatment-related AE: Vomiting, G1 [1]: 1 (6) n (%)
- Treatment-related AE: Vomiting, G2 [1]: 2 (11) n (%)
- Treatment-related AE: Vomiting, G3 [1]: 0 n (%)
- Treatment-related AE: Vomiting, G4 [1]: 0 n (%)
- Treatment-related AE: Weight increased, G1 [1]: 0 n (%)
- Treatment-related AE: Weight increased, G2 [1]: 0 n (%)
- Treatment-related AE: Weight increased, G3 [1]: 1 (6) n (%)
- Treatment-related AE: Weight increased, G4 [1]: 0 n (%)
- Any treatment-related AE, G1 (Dose expansion (n = 12)): 3 (25) n (%)
- Any treatment-related AE, G2 (Dose expansion (n = 12)): 3 (25) n (%)
- Any treatment-related AE, G3 (Dose expansion (n = 12)): 3 (25) n (%)
- Any treatment-related AE, G4 (Dose expansion (n = 12)): 2 (17) n (%)
- Treatment-related AE: ALT increased, G1 (Dose expansion (n = 12)): 1 (8) n (%)
- Treatment-related AE: ALT increased, G2 (Dose expansion (n = 12)): 0 n (%)
- Treatment-related AE: ALT increased, G3 (Dose expansion (n = 12)): 0 n (%)
- Treatment-related AE: ALT increased, G4 (Dose expansion (n = 12)): 0 n (%)
- Treatment-related AE: AST increased, G1 (Dose expansion (n = 12)): 1 (8) n (%)
- Treatment-related AE: AST increased, G2 (Dose expansion (n = 12)): 0 n (%)
- Treatment-related AE: AST increased, G3 (Dose expansion (n = 12)): 1 (8) n (%)
- Treatment-related AE: AST increased, G4 (Dose expansion (n = 12)): 0 n (%)
- Treatment-related AE: Abdominal pain, G1 (Dose expansion (n = 12)): 3 (25) n (%)
- Treatment-related AE: Abdominal pain, G2 (Dose expansion (n = 12)): 0 n (%)
- Treatment-related AE: Abdominal pain, G3 (Dose expansion (n = 12)): 0 n (%)
- Treatment-related AE: Abdominal pain, G4 (Dose expansion (n = 12)): 0 n (%)
- Treatment-related AE: Anemia, G1 (Dose expansion (n = 12)): 1 (8) n (%)
- Treatment-related AE: Anemia, G2 (Dose expansion (n = 12)): 0 n (%)
- Treatment-related AE: Anemia, G3 (Dose expansion (n = 12)): 1 (8) n (%)
- Treatment-related AE: Anemia, G4 (Dose expansion (n = 12)): 0 n (%)
- Treatment-related AE: Asthenia, G1 (Dose expansion (n = 12)): 0 n (%)
- Treatment-related AE: Asthenia, G2 (Dose expansion (n = 12)): 0 n (%)
- Treatment-related AE: Asthenia, G3 (Dose expansion (n = 12)): 1 (8) n (%)
- Treatment-related AE: Asthenia, G4 (Dose expansion (n = 12)): 0 n (%)
- Treatment-related AE: Blood CPK increased, G1 (Dose expansion (n = 12)): 0 n (%)
- Treatment-related AE: Blood CPK increased, G2 (Dose expansion (n = 12)): 0 n (%)
- Treatment-related AE: Blood CPK increased, G3 (Dose expansion (n = 12)): 1 (8) n (%)
- Treatment-related AE: Blood CPK increased, G4 (Dose expansion (n = 12)): 1 (8) n (%)
- Treatment-related AE: Chorioretinopathy, G1 (Dose expansion (n = 12)): 0 n (%)
- Treatment-related AE: Chorioretinopathy, G2 (Dose expansion (n = 12)): 0 n (%)
- Treatment-related AE: Chorioretinopathy, G3 (Dose expansion (n = 12)): 0 n (%)
- Treatment-related AE: Chorioretinopathy, G4 (Dose expansion (n = 12)): 0 n (%)
- Treatment-related AE: Constipation, G1 (Dose expansion (n = 12)): 0 n (%)
- Treatment-related AE: Constipation, G2 (Dose expansion (n = 12)): 0 n (%)
- Treatment-related AE: Constipation, G3 (Dose expansion (n = 12)): 0 n (%)
- Treatment-related AE: Constipation, G4 (Dose expansion (n = 12)): 0 n (%)
- Treatment-related AE: Decreased appetite, G1 (Dose expansion (n = 12)): 1 (8) n (%)
- Treatment-related AE: Decreased appetite, G2 (Dose expansion (n = 12)): 0 n (%)
- Treatment-related AE: Decreased appetite, G3 (Dose expansion (n = 12)): 0 n (%)
- Treatment-related AE: Decreased appetite, G4 (Dose expansion (n = 12)): 0 n (%)
- Treatment-related AE: Dermatitis acneiform, G1 (Dose expansion (n = 12)): 1 (8) n (%)
- Treatment-related AE: Dermatitis acneiform, G2 (Dose expansion (n = 12)): 0 n (%)
- Treatment-related AE: Dermatitis acneiform, G3 (Dose expansion (n = 12)): 0 n (%)
- Treatment-related AE: Dermatitis acneiform, G4 (Dose expansion (n = 12)): 0 n (%)
- Treatment-related AE: Diarrhea, G1 (Dose expansion (n = 12)): 4 (33) n (%)
- Treatment-related AE: Diarrhea, G2 (Dose expansion (n = 12)): 0 n (%)
- Treatment-related AE: Diarrhea, G3 (Dose expansion (n = 12)): 0 n (%)
- Treatment-related AE: Diarrhea, G4 (Dose expansion (n = 12)): 0 n (%)
- Treatment-related AE: Dry skin, G1 (Dose expansion (n = 12)): 1 (8) n (%)
- Treatment-related AE: Dry skin, G2 (Dose expansion (n = 12)): 0 n (%)
- Treatment-related AE: Dry skin, G3 (Dose expansion (n = 12)): 0 n (%)
- Treatment-related AE: Dry skin, G4 (Dose expansion (n = 12)): 0 n (%)
- Treatment-related AE: Encephalopathy, G1 (Dose expansion (n = 12)): 0 n (%)
- Treatment-related AE: Encephalopathy, G2 (Dose expansion (n = 12)): 0 n (%)
- Treatment-related AE: Encephalopathy, G3 (Dose expansion (n = 12)): 0 n (%)
- Treatment-related AE: Encephalopathy, G4 (Dose expansion (n = 12)): 1 (8) n (%)
- Treatment-related AE: Erythema, G1 (Dose expansion (n = 12)): 0 n (%)
- Treatment-related AE: Erythema, G2 (Dose expansion (n = 12)): 0 n (%)
- Treatment-related AE: Erythema, G3 (Dose expansion (n = 12)): 0 n (%)
- Treatment-related AE: Erythema, G4 (Dose expansion (n = 12)): 0 n (%)
- Treatment-related AE: Fatigue, G1 (Dose expansion (n = 12)): 2 (17) n (%)
- Treatment-related AE: Fatigue, G2 (Dose expansion (n = 12)): 0 n (%)
- Treatment-related AE: Fatigue, G3 (Dose expansion (n = 12)): 0 n (%)
- Treatment-related AE: Fatigue, G4 (Dose expansion (n = 12)): 0 n (%)
- Treatment-related AE: Headache, G1 (Dose expansion (n = 12)): 1 (8) n (%)
- Treatment-related AE: Headache, G2 (Dose expansion (n = 12)): 0 n (%)
- Treatment-related AE: Headache, G3 (Dose expansion (n = 12)): 0 n (%)
- Treatment-related AE: Headache, G4 (Dose expansion (n = 12)): 0 n (%)
- Treatment-related AE: Nausea, G1 (Dose expansion (n = 12)): 1 (8) n (%)
- Treatment-related AE: Nausea, G2 (Dose expansion (n = 12)): 0 n (%)
- Treatment-related AE: Nausea, G3 (Dose expansion (n = 12)): 0 n (%)
- Treatment-related AE: Nausea, G4 (Dose expansion (n = 12)): 0 n (%)
- Treatment-related AE: Paronychia, G1 (Dose expansion (n = 12)): 0 n (%)
- Treatment-related AE: Paronychia, G2 (Dose expansion (n = 12)): 0 n (%)
- Treatment-related AE: Paronychia, G3 (Dose expansion (n = 12)): 0 n (%)
- Treatment-related AE: Paronychia, G4 (Dose expansion (n = 12)): 0 n (%)
- Treatment-related AE: Rash, G1 (Dose expansion (n = 12)): 0 n (%)
- Treatment-related AE: Rash, G2 (Dose expansion (n = 12)): 1 (8) n (%)
- Treatment-related AE: Rash, G3 (Dose expansion (n = 12)): 0 n (%)
- Treatment-related AE: Rash, G4 (Dose expansion (n = 12)): 0 n (%)
- Treatment-related AE: Transaminases increased, G1 (Dose expansion (n = 12)): 0 n (%)
- Treatment-related AE: Transaminases increased, G2 (Dose expansion (n = 12)): 0 n (%)
- Treatment-related AE: Transaminases increased, G3 (Dose expansion (n = 12)): 0 n (%)
- Treatment-related AE: Transaminases increased, G4 (Dose expansion (n = 12)): 0 n (%)
- Treatment-related AE: Vomiting, G1 (Dose expansion (n = 12)): 4 (33) n (%)
- Treatment-related AE: Vomiting, G2 (Dose expansion (n = 12)): 0 n (%)
- Treatment-related AE: Vomiting, G3 (Dose expansion (n = 12)): 0 n (%)
- Treatment-related AE: Vomiting, G4 (Dose expansion (n = 12)): 0 n (%)
- Treatment-related AE: Weight increased, G1 (Dose expansion (n = 12)): 0 n (%)
- Treatment-related AE: Weight increased, G2 (Dose expansion (n = 12)): 0 n (%)
- Treatment-related AE: Weight increased, G3 (Dose expansion (n = 12)): 1 (8) n (%)
- Treatment-related AE: Weight increased, G4 (Dose expansion (n = 12)): 0 n (%)
- AESI aspartate aminotransferase increased (dose escalation suspension): 12%
- AESI epistaxis (dose escalation suspension): 12%
- AESI aspartate aminotransferase increased (dose escalation tablet): 6%
- AESI epistaxis (dose escalation tablet): 17%
- Deaths on study (eleven deaths, all due to PD): 20%
- AESI aspartate aminotransferase increased (expansion): 17%
- AESI creatine phosphokinase increased (expansion): 17%
- Adverse events of special interest (AESI) (expansion): 50%
- TRAEs leading to cobimetinib withdrawal (expansion): 8%
- TRAEs leading to cobimetinib withdrawal (overall, six patients): 11%
- Patients with DLTs (six patients, dose escalation, cycle 1): 11%
- Adverse events of special interest (AESI) (suspension dose escalation): 50%
- TRAEs leading to cobimetinib withdrawal (suspension dose escalation): 15%
- TRAEs leading to cobimetinib withdrawal (events) (suspension dose escalation, 1.0 mg/kg): grade 2 epitheliopathy/keratitis
- TRAEs leading to cobimetinib withdrawal (events) (suspension dose escalation, 1.33 mg/kg): grade 4 chorioretinopathy; also recorded: grade 2 ECG QT prolonged; also recorded: grade 1 serous retinal detachment
- Pediatric recommended Phase II dose (RP2D), suspension (suspension, Days 1–21 of 28-day cycle): 1.0 mg/kg
- TRAEs leading to cobimetinib withdrawal (tablet dose escalation): 6%
- TRAEs leading to cobimetinib withdrawal (events) (tablet dose escalation, 1.0 mg/kg): grade 2 retinal detachment
- Pediatric recommended Phase II dose (RP2D), tablet (tablet, Days 1–21 of 28-day cycle): 0.8 mg/kg
